Only some compounds are listed: those with a hit (about 1.9% of all), similar ones and a draw of the others.
F508del corr: F508del CFTR correction, initial screen, CFBE line, single point | activity (quench increase), % at 7.58 µM | CFBE cells, YFP halide quenching; stimulated with forskolin plus potentiator P3; % fluorescence drop versus neutral controls | hit rate 0.36% among 350,000;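 active = mean added fluorescence quench of at least 8% versus neutral control, with both replicates also reaching 8%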;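 note: cells transiently co-express mutant CFTR-F508del with the halide-sensitive YFP; corrector assay measuring rescue of mutant channel to the surface after 24 h compound exposure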
PGC1a acetyl inh: inhibitors of PGC1a acetylation signal, primary screen, cell-based, U2OS, AlphaScreen, inhibitor mode. hit rate 0.17% among 350,000. AlphaScreen anti-acetyl-lysine; with virally co-expressed GCN5 acetyltransferase. inhibition, % at 15.6 µM;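 active = every replicate shows inhibition of at least 40%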;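 note: 0% = neutral control wells and 100% = positive control wells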
XiGFP reactiv: activators of inactive X chromosome reactivation, primary screen, imaging, XiGFP fibroblasts, GFP high-content imaging, set 2 | XiGFP mouse fibroblasts, % GFP-positive cells imaging, 3 d; cells co-treated with 5-aza-dC sensitizer; scaled so ellipticine positive control = 100% | activation, % at 7.58 µM | hit rate 0.055% among 360,000;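 active = mean normalized replicate activation at least 10% and every replicate at or above 10%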;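 note: 0% = median of on-plate neutral control wells and 100% = ellipticine 6 µM median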
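Material: XiGFP fibroblasts, SV40-immortalized. Buffer or medium: DMEM plus 5-aza-dC sensitizer. Compound: single concentration per compound, delivered by pin transfer. Times: 3 days compound exposure. Controls: ellipticine 6 µM.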
DENV2 CPE rescue: inhibitors of DENV2 cytopathic effect, primary screen, cell-based, plate reader, single concentration. DENV2-infected cells, cytopathic effect rescue. CPE inhibition, % at 9.99 µM. hit rate 1.7% among 350,000. AID 651640, 2012; in the data active = CPE inhibition above about 20%, passing the limit was not always enough; tested in BHK-21 cells;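 note: 0% = median of neutral control wells and 100% = median of positive control wells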
Cneo AK release: Cryptococcus neoformans cell lysis inducers, primary screen, AK release luminescence, single concentration | hit rate 0.2% among 360,000 | lysis activity, % at 15 µM | C. neoformans lysis, adenylate kinase release luminescence, 4 h; normalised: neutral wells 0, clomiphene wells 100 | AID 651654, 2012;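 active = mean lysis activity across replicates of at least 80%, whatever share of replicates individually reach that level; inactive = mean lysis activity below 80%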
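Material – Cryptococcus neoformans yeast cells · Quantity – 5 × 10^6 yeast cells/mL · Buffer or medium – YPD medium · Compound – single dose · Timing – 4 h static compound exposure, 37 °C, read 1 h post-reagent · Signal – adenylate kinase release luminescence · Read-out basis – lysis from increased AK signal · Benchmarks – Clomiphene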
FN deposit inh: inhibitors of fibronectin matrix deposition, primary screen, AH1F cells, Alexa488-fibronectin fluorescence, plate reader. inhibition, % at 12.6 µM. AH1F fibroblasts, overnight. hit rate 0.086% among 350,000;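 active = mean inhibition across replicates of 30% or more, regardless of how many single replicates reach that level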;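 note: positive control wells lacked labelled fibronectin entirely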
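Material: AH1F fibroblast monolayer depositing Alexa488-labelled fibronectin into matrix / Amount: 10000 AH1F cells per well / Signal: fluorescence 485/525 nm / Medium: DMEM, 2% serum / Compound: single dose, pinned / Incubation: 1 h cell adhesion before compound, then overnight fibronectin incubation / Reagent: Alexa488-FN, 24 nM final / Read-out: inhibition of fibronectin deposition signal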
The depositor's hits bear a star; ? = inconclusive; . = no result given.

SMILES	F508del corr	PGC1a acetyl inh	XiGFP reactiv	DENV2 CPE rescue	Cneo AK release	FN deposit inh
CCS(CC)=NS(=O)(=O)c1ccc(NC(C)=O)cc1	.	5	.	.	123*	.
CCNC(=S)NNC(=O)c1cc(C2CC2)nc2ccccc12	.	4	.	.	-2	.
COc1ccccc1N1CCN(/N=C/C=C\c2ccccc2[N+](=O)[O-])CC1	15*	.	0	2	.	-9
COC(=O)C1=C(C)N(Cc2ccccc2)C(=NCC(C)C)N[C@H]1c1cccc(C(F)(F)F)c1	.	.	.	.	17	.
CN(CC(=O)Nc1ccc(F)c(F)c1F)c1ncnc2sccc12	-2	9	0	31*	.	0
C[C@@H]1CCCCO[C@@H](CN(C)CC2CC2)[C@@H](C)CN([C@H](C)CO)C(=O)c2cc(NS(=O)(=O)c3ccccc3)ccc2O1	-3	-4	0	2	5	.
COC(=O)c1c(-c2ccc(SC)cc2)sc2ccc(OC)cc12	0	.	0	0	-4	7
CC(=O)OCC(=O)NCCCOc1cccc(CN2CCCCC2)c1	8.3*	9	0	?	1	3
COc1cccc(NC(=O)CN(C)C(=O)Cc2ccc3c(c2)CCC3)c1	-3	-15	0	-3	1	-11
CN(C(=O)COC(=O)c1cc(S(=O)(=O)N(C)C)ccc1Cl)C1CCS(=O)(=O)C1 (stereo not drawn)	0	.	-1	?	.	7
Cc1ccc(CS(=O)Cc2ccc(C(=O)NC3CCCC(C)C3C)o2)cc1 (stereo not drawn)	-2	14	0	-7	3	30*
COc1ccc(OC)c2nc3c(C(=O)NCCN(C)C)cccc3nc12	7	12	0	-7	.	18
CC(C)NC(=O)Nc1cccc2c1O[C@@H](CN(C)C(=O)Nc1ccc(F)cc1)[C@@H](C)CN([C@H](C)CO)C2=O	-2	0	-1	22*	-1	.
COCC(=O)Nc1ccc2c(c1)C(=O)N(C)C[C@H](OC)[C@H](C)CN(C(=O)CC1CC1)[C@H](C)CO2	0	12	0	42*	0	-2
CC(=O)N1CCN(C(=O)COC(=O)COc2c(C)cc(C)cc2C)CC1	-1	3	0	84*	1	2
C/C(=N\NC(=O)c1cc(C)[nH]n1)c1ccc(-c2ccccc2)cc1	-1	79*	0	1	0	3
O=C(C[C@@H]1CC[C@H]2[C@@H](COC[C@H](O)CN2Cc2cccc(C(F)(F)F)c2)O1)NCc1ccccc1	-2	16	0	-5	100*	-7
C[C@@H]1CCCCO[C@@H](CN(C)CC2CCCCC2)[C@H](C)CN([C@@H](C)CO)C(=O)c2cc(NC(=O)Nc3ccc(F)cc3)ccc2O1	-1	-14	0	29*	2	.
